Values after ≈ are worked out from the molar mass of the structure shown.
Tests used:
[1] = target: Serine/threonine-protein kinase Chk1 (Homo sapiens, UniProt O14757); experiment: Inhibition of CHK1 by microfluidic mobility shift assay
Outline: (§1)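 IC50 determined in the mobility shift format: a fluorescently tagged peptide substrate appropriate to each kinase, ATP at its apparent Km for each protein, and electrophoretic separation of phospho and unphosphorylated peptide. Percent conversion is the ratio of the phosphopeptide peak area to the total peak area. Controls were no inhibitor and no ATP.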

[2] = target: T1, Tyrosine-protein kinase Lck (Homo sapiens, UniProt P06239); experiment: Inhibition of LCK at 30 uM by microfluidic mobility shift assay
Outline: (§2)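 Single-concentration screen, singlicate, 30 uM final (diluted from 1 mM DMSO solutions), fluorescently tagged peptide substrate appropriate to each kinase, ATP at apparent Km for each protein. Phosphorylated and unphosphorylated peptides separated electrophoretically; conversion is the phosphorylated peak area over the sum of both peaks. No-inhibitor and no-ATP controls; H89 reference on each plate.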
Target sequence in this assay (P06239 2-509 limits assumed): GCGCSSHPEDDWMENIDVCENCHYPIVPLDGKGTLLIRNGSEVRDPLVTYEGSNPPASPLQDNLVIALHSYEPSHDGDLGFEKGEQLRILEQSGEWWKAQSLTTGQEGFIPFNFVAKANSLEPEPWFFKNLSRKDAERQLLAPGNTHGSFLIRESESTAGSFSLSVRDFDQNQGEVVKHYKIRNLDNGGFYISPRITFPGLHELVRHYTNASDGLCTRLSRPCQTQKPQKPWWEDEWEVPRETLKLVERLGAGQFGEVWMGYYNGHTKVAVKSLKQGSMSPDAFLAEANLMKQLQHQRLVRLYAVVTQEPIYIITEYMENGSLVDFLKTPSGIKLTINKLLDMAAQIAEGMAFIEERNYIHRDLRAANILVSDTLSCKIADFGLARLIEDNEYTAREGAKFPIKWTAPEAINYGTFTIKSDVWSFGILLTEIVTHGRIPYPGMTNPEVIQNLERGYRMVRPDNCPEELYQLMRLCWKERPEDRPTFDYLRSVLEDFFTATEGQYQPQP

[3] = target: Insulin receptor (Homo sapiens) (UniProt P06213); experiment: Inhibition of INSR at 30 uM by microfluidic mobility shift assay; outline: as §2
[4] = target: T2, Proto-oncogene tyrosine-protein kinase Src (Homo sapiens, UniProt P12931); experiment: Inhibition of SRC by microfluidic mobility shift assay; outline: as §1
[5] = target: Serine/threonine-protein kinase Chk2 (Homo sapiens, UniProt O96017); experiment: Inhibition of CHK2 by microfluidic mobility shift assay; outline: as §1
[6] = target: Aurora kinase A (Homo sapiens, UniProt O14965); experiment: Inhibition of AurA by microfluidic mobility shift assay; outline: as §1
[7] = target: T3, Tyrosine-protein kinase Lyn (Homo sapiens, UniProt P07948); experiment: Inhibition of LYN by microfluidic mobility shift assay; outline: as §1
Target sequence in this assay (P07948 whole entry): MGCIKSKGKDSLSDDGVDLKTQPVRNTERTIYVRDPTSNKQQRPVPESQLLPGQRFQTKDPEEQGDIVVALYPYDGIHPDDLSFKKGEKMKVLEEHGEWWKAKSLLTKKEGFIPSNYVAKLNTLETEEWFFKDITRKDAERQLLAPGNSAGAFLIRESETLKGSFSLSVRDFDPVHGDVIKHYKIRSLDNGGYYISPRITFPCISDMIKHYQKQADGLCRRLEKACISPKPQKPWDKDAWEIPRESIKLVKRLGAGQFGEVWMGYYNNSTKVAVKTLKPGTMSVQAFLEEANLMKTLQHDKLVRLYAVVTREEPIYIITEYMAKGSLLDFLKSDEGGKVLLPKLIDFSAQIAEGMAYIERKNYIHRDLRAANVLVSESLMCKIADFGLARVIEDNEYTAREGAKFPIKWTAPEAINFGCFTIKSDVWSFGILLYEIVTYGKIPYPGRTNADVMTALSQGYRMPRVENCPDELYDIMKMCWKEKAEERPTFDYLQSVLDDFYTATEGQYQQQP

[8] = Inhibition of PKA by microfluidic mobility shift assay; outline: as §1
[9] = target: Mitogen-activated protein kinase 1 (Homo sapiens) (UniProt P28482); experiment: Inhibition of ERK2 at 30 uM by microfluidic mobility shift assay; outline: as §2
[10] = target: Tyrosine-protein kinase ABL1 (Homo sapiens, UniProt P00519); experiment: Inhibition of ABL by microfluidic mobility shift assay; outline: as §1
[11] = Aqueous solubility of the compound by HPLC analysis; assay type: physicochemical; details: water
Outline: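 Solubility determined by HPLC measurement of the concentration in saturated aqueous solutions of the compounds.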

[12] = target: Tyrosine-protein kinase Fyn (Homo sapiens, UniProt P06241); experiment: Inhibition of FYN by microfluidic mobility shift assay; outline: as §1
[13] = target: T3, Tyrosine-protein kinase Lyn; experiment: Inhibition of LYN at 30 uM by microfluidic mobility shift assay; outline: as §2
Target sequence in this assay (P07948 2-512 limits assumed): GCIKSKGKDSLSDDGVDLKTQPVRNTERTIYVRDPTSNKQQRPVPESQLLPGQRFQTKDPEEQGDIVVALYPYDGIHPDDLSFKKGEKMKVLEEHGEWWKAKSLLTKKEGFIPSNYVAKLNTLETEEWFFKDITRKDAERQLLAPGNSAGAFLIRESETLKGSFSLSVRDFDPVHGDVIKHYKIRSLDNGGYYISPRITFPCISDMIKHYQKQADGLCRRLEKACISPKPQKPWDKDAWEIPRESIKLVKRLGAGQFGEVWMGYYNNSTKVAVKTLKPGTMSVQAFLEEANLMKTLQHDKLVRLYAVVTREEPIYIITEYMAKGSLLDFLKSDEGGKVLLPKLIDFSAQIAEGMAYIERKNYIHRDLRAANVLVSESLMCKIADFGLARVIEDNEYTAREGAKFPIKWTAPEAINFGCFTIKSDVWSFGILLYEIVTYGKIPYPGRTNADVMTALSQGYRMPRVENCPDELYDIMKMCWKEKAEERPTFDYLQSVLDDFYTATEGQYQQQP

[14] = target: T4, MAP kinase-activated protein kinase 2 (Homo sapiens, UniProt P49137); experiment: Inhibition of MAPKAPK2 by microfluidic mobility shift assay; outline: as §1
Target sequence in this assay (P49137 whole entry): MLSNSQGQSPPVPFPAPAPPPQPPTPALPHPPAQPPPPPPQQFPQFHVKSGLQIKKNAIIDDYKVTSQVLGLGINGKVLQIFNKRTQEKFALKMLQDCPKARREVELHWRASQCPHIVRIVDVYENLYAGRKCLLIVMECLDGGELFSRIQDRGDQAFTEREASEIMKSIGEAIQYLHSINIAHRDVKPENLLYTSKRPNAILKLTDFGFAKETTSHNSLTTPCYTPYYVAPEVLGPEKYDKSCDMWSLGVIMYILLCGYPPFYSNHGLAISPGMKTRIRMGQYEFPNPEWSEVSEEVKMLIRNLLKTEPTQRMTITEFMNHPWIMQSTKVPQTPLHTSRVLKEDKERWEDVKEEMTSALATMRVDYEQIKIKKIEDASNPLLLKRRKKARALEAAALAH

[15] = target: T5, Serine/threonine-protein kinase D2 (Homo sapiens) (UniProt Q9BZL6); experiment: Inhibition of PKD2 at 30 uM by microfluidic mobility shift assay; outline: as §2
T5 sequence (whole entry): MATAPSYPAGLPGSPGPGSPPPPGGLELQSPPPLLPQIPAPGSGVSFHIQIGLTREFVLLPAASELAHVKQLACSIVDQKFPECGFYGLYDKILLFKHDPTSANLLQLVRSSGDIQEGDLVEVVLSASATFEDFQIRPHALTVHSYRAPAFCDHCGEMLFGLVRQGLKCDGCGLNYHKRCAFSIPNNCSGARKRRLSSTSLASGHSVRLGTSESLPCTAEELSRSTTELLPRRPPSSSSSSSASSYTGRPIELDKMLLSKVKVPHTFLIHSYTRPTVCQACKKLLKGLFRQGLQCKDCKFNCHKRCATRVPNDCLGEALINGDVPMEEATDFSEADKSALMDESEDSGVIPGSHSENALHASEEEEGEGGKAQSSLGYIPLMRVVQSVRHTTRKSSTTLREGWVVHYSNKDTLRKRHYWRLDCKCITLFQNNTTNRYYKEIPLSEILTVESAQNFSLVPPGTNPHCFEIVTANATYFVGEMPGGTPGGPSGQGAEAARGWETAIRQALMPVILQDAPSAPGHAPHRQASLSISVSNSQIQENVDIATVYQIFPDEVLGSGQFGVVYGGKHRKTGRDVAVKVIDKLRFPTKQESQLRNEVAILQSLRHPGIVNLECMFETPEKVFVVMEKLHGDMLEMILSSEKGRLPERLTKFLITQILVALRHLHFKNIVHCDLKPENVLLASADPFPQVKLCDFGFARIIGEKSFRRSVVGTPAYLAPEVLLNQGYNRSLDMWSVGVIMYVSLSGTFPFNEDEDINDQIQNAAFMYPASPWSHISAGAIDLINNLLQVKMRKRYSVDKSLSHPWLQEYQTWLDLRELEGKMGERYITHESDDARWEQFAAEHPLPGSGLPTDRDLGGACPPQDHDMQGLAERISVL

[16] = target: T6, MAP kinase-activated protein kinase 5 (Homo sapiens) (UniProt Q8IW41); experiment: Inhibition of PRAK1 at 30 uM by microfluidic mobility shift assay; outline: as §2
T6 sequence (whole entry): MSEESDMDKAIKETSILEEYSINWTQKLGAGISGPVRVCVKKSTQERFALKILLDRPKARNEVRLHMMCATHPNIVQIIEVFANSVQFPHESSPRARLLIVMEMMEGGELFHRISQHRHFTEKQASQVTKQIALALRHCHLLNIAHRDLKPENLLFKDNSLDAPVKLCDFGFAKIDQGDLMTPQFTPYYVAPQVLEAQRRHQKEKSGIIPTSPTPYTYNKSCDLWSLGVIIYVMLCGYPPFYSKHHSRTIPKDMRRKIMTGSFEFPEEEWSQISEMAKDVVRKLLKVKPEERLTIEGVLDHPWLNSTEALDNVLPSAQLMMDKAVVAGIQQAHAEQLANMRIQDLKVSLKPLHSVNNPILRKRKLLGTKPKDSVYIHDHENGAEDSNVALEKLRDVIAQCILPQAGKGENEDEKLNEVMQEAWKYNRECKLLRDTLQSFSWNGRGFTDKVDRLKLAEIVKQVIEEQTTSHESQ

[17] = target: Casein kinase I isoform delta (Homo sapiens, UniProt P48730); experiment: Inhibition of CK1delta by microfluidic mobility shift assay; outline: as §1
[18] = target: Ribosomal protein S6 kinase alpha-1 (Homo sapiens) (UniProt Q15418); experiment: Inhibition of RSK1 at 30 uM by microfluidic mobility shift assay; outline: as §2
[19] = target: T2, Proto-oncogene tyrosine-protein kinase Src; experiment: Inhibition of SRC at 30 uM by microfluidic mobility shift assay; outline: as §2
[20] = target: T4, MAP kinase-activated protein kinase 2; experiment: Inhibition of MAPKAPK2 at 30 uM by microfluidic mobility shift assay; outline: as §2
Target sequence in this assay (P49137 whole entry, looked up): as the sequence (P49137 whole entry) above

[21] = target: T1, Tyrosine-protein kinase Lck; experiment: Inhibition of LCK by microfluidic mobility shift assay; outline: as §1
[22] = test system: MCF7; experiment: Growth inhibition of human MCF7 cells; assay type: functional

Chain of Mitogen-activated protein kinase 1 (Homo sapiens) (P28482 whole entry): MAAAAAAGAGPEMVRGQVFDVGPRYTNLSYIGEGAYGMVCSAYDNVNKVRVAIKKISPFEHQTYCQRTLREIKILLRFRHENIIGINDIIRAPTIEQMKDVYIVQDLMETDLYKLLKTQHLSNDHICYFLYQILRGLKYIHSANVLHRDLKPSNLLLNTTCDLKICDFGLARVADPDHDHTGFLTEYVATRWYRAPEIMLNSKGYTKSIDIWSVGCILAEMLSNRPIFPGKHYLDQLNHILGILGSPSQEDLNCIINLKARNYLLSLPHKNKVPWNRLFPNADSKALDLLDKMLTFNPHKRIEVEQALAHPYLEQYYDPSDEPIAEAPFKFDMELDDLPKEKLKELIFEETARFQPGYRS
Chain of Ribosomal protein S6 kinase alpha-1 (Homo sapiens) (Q15418 whole entry): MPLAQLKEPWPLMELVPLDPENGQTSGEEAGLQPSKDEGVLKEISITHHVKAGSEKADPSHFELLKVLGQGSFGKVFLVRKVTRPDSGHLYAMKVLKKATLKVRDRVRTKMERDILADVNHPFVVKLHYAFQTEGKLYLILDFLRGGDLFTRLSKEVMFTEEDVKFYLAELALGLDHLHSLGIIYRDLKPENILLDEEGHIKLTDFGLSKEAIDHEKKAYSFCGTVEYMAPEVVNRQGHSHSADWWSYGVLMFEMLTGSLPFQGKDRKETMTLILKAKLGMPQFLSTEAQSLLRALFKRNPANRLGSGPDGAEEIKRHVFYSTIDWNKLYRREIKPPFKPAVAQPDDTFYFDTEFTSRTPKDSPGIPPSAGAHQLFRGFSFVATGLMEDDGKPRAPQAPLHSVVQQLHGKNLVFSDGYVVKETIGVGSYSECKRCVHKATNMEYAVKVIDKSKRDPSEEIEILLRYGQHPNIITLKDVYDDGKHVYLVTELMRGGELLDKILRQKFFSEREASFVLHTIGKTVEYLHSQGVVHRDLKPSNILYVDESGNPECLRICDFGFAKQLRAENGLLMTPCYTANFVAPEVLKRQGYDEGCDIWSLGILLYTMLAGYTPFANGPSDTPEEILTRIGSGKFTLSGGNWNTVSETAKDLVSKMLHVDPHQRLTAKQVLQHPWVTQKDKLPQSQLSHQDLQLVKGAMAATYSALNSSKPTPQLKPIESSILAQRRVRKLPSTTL
T2 sequence (P12931 2-536 limits assumed): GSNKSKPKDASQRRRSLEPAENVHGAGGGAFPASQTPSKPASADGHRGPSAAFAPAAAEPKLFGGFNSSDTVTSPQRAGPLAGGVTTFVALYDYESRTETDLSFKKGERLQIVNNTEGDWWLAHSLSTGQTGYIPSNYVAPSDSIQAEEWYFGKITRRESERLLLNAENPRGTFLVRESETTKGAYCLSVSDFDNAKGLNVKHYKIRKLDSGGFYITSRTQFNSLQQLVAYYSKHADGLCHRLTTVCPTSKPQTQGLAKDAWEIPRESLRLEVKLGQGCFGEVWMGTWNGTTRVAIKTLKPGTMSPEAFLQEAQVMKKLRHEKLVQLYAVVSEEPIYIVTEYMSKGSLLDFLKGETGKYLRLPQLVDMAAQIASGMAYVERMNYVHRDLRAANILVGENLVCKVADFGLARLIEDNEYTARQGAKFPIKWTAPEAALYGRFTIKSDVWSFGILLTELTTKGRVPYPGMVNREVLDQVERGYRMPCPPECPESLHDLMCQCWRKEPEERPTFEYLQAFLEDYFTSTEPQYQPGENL
Chain of Insulin receptor (Homo sapiens) (P06213 28-758 limits assumed): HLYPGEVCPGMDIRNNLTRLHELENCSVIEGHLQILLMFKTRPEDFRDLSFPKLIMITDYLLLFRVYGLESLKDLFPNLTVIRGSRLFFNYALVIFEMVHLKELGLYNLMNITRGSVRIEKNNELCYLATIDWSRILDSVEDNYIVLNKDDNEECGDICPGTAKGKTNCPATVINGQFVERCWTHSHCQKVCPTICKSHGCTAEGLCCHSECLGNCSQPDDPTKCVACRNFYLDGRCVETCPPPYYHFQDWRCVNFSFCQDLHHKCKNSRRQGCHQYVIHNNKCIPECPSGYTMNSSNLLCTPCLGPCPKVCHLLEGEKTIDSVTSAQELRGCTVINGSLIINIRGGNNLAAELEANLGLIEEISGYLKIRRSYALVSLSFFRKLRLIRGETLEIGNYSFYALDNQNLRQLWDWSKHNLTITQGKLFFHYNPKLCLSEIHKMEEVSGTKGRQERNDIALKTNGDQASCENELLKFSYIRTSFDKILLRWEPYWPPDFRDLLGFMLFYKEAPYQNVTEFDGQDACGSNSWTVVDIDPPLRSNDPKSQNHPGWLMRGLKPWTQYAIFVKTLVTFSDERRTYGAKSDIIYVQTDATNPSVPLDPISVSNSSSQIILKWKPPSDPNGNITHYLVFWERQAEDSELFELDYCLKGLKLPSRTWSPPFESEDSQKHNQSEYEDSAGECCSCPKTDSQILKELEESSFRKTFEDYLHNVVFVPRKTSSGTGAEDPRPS
Chain of Insulin receptor (Homo sapiens) (P06213 763-1382 limits assumed): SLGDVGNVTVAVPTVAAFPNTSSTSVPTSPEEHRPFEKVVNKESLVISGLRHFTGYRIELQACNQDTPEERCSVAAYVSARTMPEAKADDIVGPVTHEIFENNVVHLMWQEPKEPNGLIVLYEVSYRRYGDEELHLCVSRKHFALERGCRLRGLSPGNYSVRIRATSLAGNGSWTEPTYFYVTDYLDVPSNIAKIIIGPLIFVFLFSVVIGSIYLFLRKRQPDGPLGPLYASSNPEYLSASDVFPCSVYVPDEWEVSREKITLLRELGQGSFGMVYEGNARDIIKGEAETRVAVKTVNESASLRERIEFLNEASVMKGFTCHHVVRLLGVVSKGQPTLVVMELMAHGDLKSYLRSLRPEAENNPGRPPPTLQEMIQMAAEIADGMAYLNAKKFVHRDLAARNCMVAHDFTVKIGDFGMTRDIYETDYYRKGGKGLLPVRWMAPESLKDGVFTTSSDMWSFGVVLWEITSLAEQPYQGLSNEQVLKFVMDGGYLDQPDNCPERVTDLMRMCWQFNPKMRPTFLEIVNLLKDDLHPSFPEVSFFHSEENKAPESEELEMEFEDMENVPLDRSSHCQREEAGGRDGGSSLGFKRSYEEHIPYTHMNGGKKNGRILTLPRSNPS

Row | SMILES | inhibition [2] | inhibition [3] | inhibition [9] | solubility [11] | inhibition [13] | inhibition [15] | inhibition [16] | inhibition [18] | inhibition [19] | inhibition [20] | other results
1 | CN1CCN(c2ccc(-c3cc4c(c(N)nn4C)c(=O)[nH]3)cc2)CC1 | 65% | 9% | 4% | 55 µg/mL (≈ 163 µM) | 54% | 34% | 26% | 14% | 80% | 45% | IC50 [1]: 24 µM; IC50 [4]: 7.7 µM; IC50 [5]: 34 µM; IC50 [6]: 33 µM; IC50 [7]: 14 µM; IC50 [8]: 5.2 µM; IC50 [10]: 7.8 µM; IC50 [12]: 17 µM; IC50 [14]: 35 µM; IC50 [17]: 39 µM; IC50 [21]: 18 µM
2 | CC(=O)Nc1nn(C)c2cc(-c3ccccc3)[nH]c(=O)c12 | 8% | 5% | 2% | 79 µg/mL (≈ 280 µM) | 13% | 9% | 3% | 4% | 12% | 9% | 
3 | Cn1nc(N)c2c(=O)[nH]c(-c3ccccc3)cc21 | 22% | 2% | 13% | 76 µg/mL (≈ 316 µM) | 22% | 14% | 11% | 8% | 32% | 37% | 
4 | Nc1c2c(=O)[nH]c(-c3ccccn3)cc2nn1-c1ccccc1 | 91% | 4% | 6% |  | 97% | 15% | 2% | 6% | 98% | 4% | GI50 [22]: 0.21 µM
5 | Cc1cc2[nH]nc(N)c2c(N2CCCCC2)n1 | 48% | 9% | 6% | 794 µg/mL (≈ 3430 µM) | 45% | 14% | 10% | 46% | 33% | -1% | 
6 | Cc1cc2c(c(NC(=O)Nc3ccccc3)nn2C)c(=O)[nH]1 | 12% | -5% | 7% | < 1 µg/mL | 16% | -4% | 4% |  | 17% | 0% | 
7 | Cc1cc2[nH]nc(N)c2c(=O)[nH]1 | 6% | -2% | 0% | 1640 µg/mL (≈ 9960 µM) | 3% | -1% | 8% | 6% | 14% | 30% | 
8 | COC(=O)CCc1c(C)[nH]c(=O)c2c(N)nn(C)c12 | 9% | 3% | 5% | 469 µg/mL (≈ 1770 µM) | 6% | 5% | 2% | -5% | 13% | 11% | 
9 | Cc1cc2c(c(N)nn2C)c(=O)[nH]1 | -1% | 3% | 8% | 1220 µg/mL (≈ 6830 µM) |  | 5% | 5% | 2% | 9% | 29% | 
10 | COc1cccc(-c2cc3c(c(N)nn3C)c(=O)[nH]2)c1 | 22% | 6% | 22% |  | 26% | 25% | 6% | 22% | 30% | 47% | 
11 | Nc1n[nH]c2c3c([nH]c(=O)c12)CCCC3 | 7% | -3% | 6% |  | 12% | -7% | 0% | -9% | 6% | 5% | 

From ChEMBL document CHEMBL1811853, “Design and evaluation of 3-aminopyrazolopyridinone kinase inhibitors inspired by the natural product indirubin” (Bioorg Med Chem, 2011)
